Measurements as given in ChEMBL document CHEMBL1122774, “Tri- and tetrapeptide analogues of kinins as potential renal vasodilators” (J Med Chem, 1984).
“And” between values parts separate entries of the source, which are not always exact repeats. Equal values may be shown once. Square brackets hold non-standard residues; d marks the D form. Peptide text beside a SMILES is read from it. * marks the point of attachment. ξ: configuration not given here. Butanoyl(4-(4-HOPh)) = O=C(CCCc1ccc(O)cc1)*; ξαMeF = CC(N)(Cc1ccccc1)C(=O)O; Bz = O=C(c1ccccc1)*

Assays:
Canis familiaris [1] = test: Renal vasodilator activity in anesthetized dogs and percent change in heart rate (HR) was determined at 300 ug/Kg/min; format: functional, Canis lupus familiaris
Procedure, shortened: (§1)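 Primary screen in anesthetized dogs (7-17 kg). Drug infused separately at 3, 30 and 300 µg/(kg min), each infusion lasting 5 min, at about 15-min intervals. Read-outs are renal blood flow, mean arterial blood pressure, heart rate, and RVR (MABP / mean RBF), as percent change. Significance thresholds are defined per number of dogs; n = 1-3 dogs.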

Canis familiaris [2] = test: In vivo percent change in renal blood flow at 30 ug/Kg/min.; format: functional, Canis lupus familiaris, Kidney; procedure, shortened: as §1
Canis familiaris [3] = test: In vivo percent change in canine heart rate at 3 ug/Kg/min.; format: functional, Canis lupus familiaris; procedure, shortened: as §1
Canis familiaris [4] = test: In vivo percent change in canine heart rate at 30 ug/Kg/min.; format: functional, Canis lupus familiaris; procedure, shortened: as §1
Canis familiaris [5] = test: In vivo percent change in canine mean arterial blood pressure (MABP) at 3 ug/Kg/min.; format: functional, Canis lupus familiaris; procedure, shortened: as §1
Canis familiaris [6] = test: In vivo percent change in canine mean arterial blood pressure (MABP) at 30 ug/Kg/min.; format: functional, Canis lupus familiaris; procedure, shortened: as §1
Canis familiaris [7] = test: In vivo percent change in canine mean arterial blood pressure (MABP) at 300 ug/Kg/min.; format: functional, Canis lupus familiaris; procedure, shortened: as §1
Canis familiaris [8] = test: In vivo percent change in canine renal blood flow (RBF) at 3 ug/Kg/min.; format: functional, Canis lupus familiaris, Kidney; procedure, shortened: as §1
Canis familiaris [9] = test: In vivo percent change in canine renal blood flow (RBF) at 300 ug/Kg/min.; format: functional, Canis lupus familiaris, Kidney; procedure, shortened: as §1
Canis familiaris [10] = test: In vivo percent change in canine renal vascular resistance (RVR) at 3 ug/Kg/min.; format: functional, Canis lupus familiaris; procedure, shortened: as §1
Canis familiaris [11] = test: In vivo percent change in canine renal vascular resistance (RVR) at 30 ug/Kg/min.; format: functional, Canis lupus familiaris; procedure, shortened: as §1
Canis familiaris [12] = test: In vivo percent change in canine renal vascular resistance (RVR) at 300 ug/Kg/min.; format: functional, Canis lupus familiaris; procedure, shortened: as §1
[13] = Average max percent decrease in RVR (renal vascular resistance) was determined
Procedure, shortened: (§2)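 Secondary protocol in anesthetized dogs. Drug given as iv infusion at progressively increasing rates, each dose level for 5 min. The maximum effect is taken as the largest percent decrease in renal vascular resistance (RVR) reached with the compound. RVR is calculated as mean arterial blood pressure / mean renal blood flow.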

Canis familiaris [14] = test: Compound was evaluated for renal vasodilator activity and represented as ED15 (intravenous administration); format: functional; conditions: Canis lupus familiaris
Procedure, shortened: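 Secondary protocol in anesthetized dogs with iv infusion at progressively increasing rates, each level infused 5 min. Potency is the cumulative dose (µg/kg) that lowered renal vascular resistance (MABP / mean RBF) by 15%. Minimum change needed for significance (p = 0.95) is 16% for RVR.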

Canis familiaris [15] = test: Renal vasodilator activity in anesthetized dogs and percent change in renal vascular resistance (RVR) was determined at 30 ug/Kg/min; format: functional, Canis lupus familiaris; procedure, shortened: as §1
Canis familiaris [16] = test: In vivo percent change in canine heart rate at 300 ug/Kg/min.; format: functional, Canis lupus familiaris; procedure, shortened: as §1
Canis familiaris [17] = test: Renal vasodilator activity in anesthetized dogs was determined as percent change in heart rate (HR) at 30 ug/Kg/min; format: functional, Canis lupus familiaris; procedure, shortened: as §1
[18] = Ratio of ED20 of MABP (mean arterial blood pressure) to the ED15 of RVR (renal vascular resistance); format: functional
Procedure, shortened: (§3)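 Anesthetized dogs in the secondary cumulative-infusion protocol, each dose level 5 min. Selectivity ratio is the dose giving a 20% change in mean arterial blood pressure divided by the cumulative dose lowering renal vascular resistance 15% (RVR ED15).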

[19] = Ratio of ED30 of iliac vascular resistant (IVR) to the ED15 of RVR (renal vascular resistance); format: functional
Procedure, shortened: (§4)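 Anesthetized dogs in the secondary cumulative-infusion protocol, each dose level 5 min. Selectivity ratio is the dose giving a 30% change in iliac vascular resistance divided by the RVR ED15, the cumulative dose decreasing renal vascular resistance by 15%.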

Canis familiaris [20] = test: Renal vasodilator activity in anesthetized dogs and percent change in renal vascular resistance (RVR) was determined at 300 ug/Kg/min; format: functional, Canis lupus familiaris; procedure, shortened: as §1
[21] = Ratio of ED20 of MABP (mean arterial blood pressure) to the ED15 of RVR ( renal vascular resistance).; format: functional; procedure, shortened: as §3
[22] = Ratio of ED30 of iliac vascular resistant (IVR) to the ED15 of RVR(renal vascular resistance); format: functional; procedure, shortened: as §4
[23] = Average max percent decrease in RVR (renal vascular resistance) was determined.; procedure, shortened: as §2

Row | Compound | Change (Canis familiaris [1]) | Change (Canis familiaris [2]) | Change (Canis familiaris [3]) | Change (Canis familiaris [4]) | Change (Canis familiaris [5]) | Change (Canis familiaris [6]) | Change (Canis familiaris [7]) | Change (Canis familiaris [8]) | Change (Canis familiaris [9]) | Change (Canis familiaris [10]) | Change (Canis familiaris [12]) | ED15 (Canis familiaris [14]) | Change (Canis familiaris [15]) | Change (Canis familiaris [16]) | further results
1 | CC(Cc1ccccc1)(NC(=O)[C@@H]1CCCN1)C(=O)NCCCN.Cl.Cl (stereo partly drawn) | 0% | 1% | -1% | -1% | 1% | -1% | -1% | 5% | 2% | -4% | -3% | – | – | – | Change (Canis familiaris [11]): -1%
2 | CC(Cc1ccccc1)(NC(=O)[C@@H]1CCCN1C(=O)c1ccccc1)C(=O)N[C@@H](CCCN=C(N)N)C(=O)O (stereo partly drawn) (Bz-Pro-[ξαMeF]-Arg-OH) | 6% | 3% | -6% | 3% | -1% | 1% | -4% | 4% | -3% | -5% | 0% | – | – | – | Change (Canis familiaris [11]): -2%
3 | CC(Cc1ccccc1)(NC(=O)[C@@H]1CCCN1C(=O)CCCc1ccc(O)cc1)C(=O)NCC(=O)N1CCC[C@H]1C(=O)O (stereo partly drawn) ({Butanoyl(4-(4-HOPh))}-P[ξαMeF]GP-OH) | – | 16% | 6% | – | -5% | -9% | -6% | 17% | 14% | -18% | -17% | 4.9 µg/kg | -21% | 6% | Decrease [13]: 20%; Change (Canis familiaris [17]): 10%; Ratio [18]: >1226; Ratio [19]: > 1230
4 | CC(Cc1ccccc1)(NC(=O)[C@@H]1CCCN1C(=O)CCCc1ccc(O)cc1)C(=O)NCCCN.Cl (stereo partly drawn) | – | 4.3% | 0.7% | 1.3% | -0.7% | 3% | -1.4% | 3.3% | 11.7% | 4% | – | – | -4.7% | 8% | Change (Canis familiaris [20]): -11.3%
5 | H-RPPGFSPFR-OH [BRADYKININ] | – | – | – | – | – | – | – | – | – | – | – | 2.8 µg/kg | – | – | Ratio [21]: 7 and 8; Ratio [22]: 25
6 | CC(Cc1ccccc1)(NC(=O)[C@@H]1CCCN1C(=O)CCCc1ccccc1)C(=O)N1CCC[C@H]1C(=O)O (stereo partly drawn) | – | 2% | 0% | 0% | 0.5% | 0% | 1% | 3% | 4% | -8% | – | – | -2% | -2% | Change (Canis familiaris [20]): -3%
7 | COc1ccc(CC(C)(NC(=O)[C@@H]2CCCN2C(=O)CCCc2ccc(O)cc2)C(=O)N[C@@H](CCCN=C(N)N)C(=O)O)cc1OC (stereo partly drawn) | 16% | 18% | 1.7% | 6.3% | -2.7% | -7.7% | -32% | 4.3% | 29.5% | -6.7% | -44.5% | 506 µg/kg | -21.3% | – | Decrease [23]: 31%; Ratio [21]: >12; Ratio [19]: > 12
